Results published in ChEMBL document CHEMBL2163278, “α-Substituted β-oxa isosteres of fosmidomycin: synthesis and biological evaluation” (J Med Chem, 2012).

Key:
[1] = Inhibition of recombinant Plasmodium falciparum recombinant IspC using […]1-Deoxy-D-xylulose 5-phosphate substrate by photometric assay
In short: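 Enzyme IC50 from nonlinear regression of inhibition data; mean ± SD from nine or more data points.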

Plasmodium falciparum [2] = assay: Antiplasmodial activity against chloroquine-sensitive Plasmodium falciparum 3D7 incubated for 3 days by HRP2 detection based ELISA method; type: functional, organism-based; conditions: 3D7, 72 h
In short: (§1)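 P. falciparum in continuous in vitro culture, growth inhibition assay. Each compound was tested in 12 serial dilutions, in duplicate. IC50 is the mean of at least two independent experiments.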

Plasmodium falciparum [3] = assay: Antiplasmodial activity against chloroquine-resistant Plasmodium falciparum Dd2 incubated for 3 days by HRP2 detection based ELISA method; type: functional, organism-based; conditions: Dd2, 72 h; in short: as §1

| Compound | IC50 [1] [nM] | IC50 (Plasmodium falciparum [2]) [nM] | IC50 (Plasmodium falciparum [3]) [nM] |
| --- | --- | --- | --- |
| Cc1ccc(C(CCC(=O)N(C)O)P(=O)(O)O)cc1 (stereo not given) | 14 | – | – |
| CN(O)C(=O)COC(c1ccc(F)cc1F)P(=O)(O)O (stereo not given) | 65 | 1300 | 1200 |
| Cc1ccc(C(OCC(=O)NO)P(=O)(O)O)cc1 (stereo not given) | 1800 | > 50000 | – |
| CN(O)C(=O)COC(c1ccccc1)P(=O)(O)O (stereo not given) | 37 | 1200 | 700 |
| CN(O)C(=O)COC(c1ccc(F)cc1)P(=O)(O)O (stereo not given) | 27 | 480 | 350 |
| CCOC(=O)ON(C)C(=O)COC(c1ccc(F)c(F)c1)P(=O)(OCOC(=O)C(C)(C)C)OCOC(=O)C(C)(C)C (stereo not given) | – | 23 | 19 |
| O=C(COC(c1ccc(F)cc1F)P(=O)(O)O)NO (stereo not given) | 1700 | > 50000 | – |
| CN(O)C(=O)COC(c1cccc2ccccc12)P(=O)(O)O (stereo not given) | 39 | 520 | 350 |
| CN(O)C(=O)COC(c1ccc(F)c(F)c1)P(=O)(O)O (stereo not given) | 12 | 540 | 130 |
| CN(O)C(=O)COC(c1ccc(Cl)c(Cl)c1)P(=O)(O)O (stereo not given) | 14 | 240 | 140 |
| O=CN(O)CCCP(=O)(O)O [FOSMIDOMYCIN SODIUM] | – | 880 | 810 |
| Cc1ccc(C(OCC(=O)N(C)O)P(=O)(O)O)cc1 (stereo not given) | 25 | 180 | 190 |
| CN(O)C(=O)CCC(c1ccccc1)P(=O)(O)O (stereo not given) | 3.1 | – | – |
| CCN(O)C(=O)COC(c1ccccc1)P(=O)(O)O (stereo not given) | 210 | 8100 | 3800 |
| O=C(COC(c1ccccc1)P(=O)(O)O)NO (stereo not given) | 1500 | > 50000 | – |
| CCNC(=O)ON(C)C(=O)COC(c1ccc(F)c(F)c1)P(=O)(OCOC(=O)C(C)(C)C)OCOC(=O)C(C)(C)C (stereo not given) | – | 31 | 22 |
| CN(O)C(=O)COC(c1ccc(F)c(F)c1)P(=O)(OCOC(=O)C(C)(C)C)OCOC(=O)C(C)(C)C (stereo not given) | – | 13 | 22 |
